Arrestin-AP2 inh = inhibitors of human beta-arrestin and AP2 interaction; FITC-arrestin peptide / GST-AP2 beads, flow cytometry; AP2 beta2 appendage carries R879A mutation; actives 0.31% (n = 340,000); inhibition, % at 10 µM;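 active = inhibition above a set limit, near 3 SD of compounds lacking own fluorescence, cut at about 54% in these data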
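Material – GST-tagged AP2 beta2-adaptin appendage (R879A) on 4 µm glutathione beads · Probe or stimulus – fluorescein-tagged arrestin peptide at 50 nM final · Timing – 12 min plus 1 h, RT · Detection – bead flow cytometry, FITC channel · Read-out basis – inhibition as reduced fluorescein signal on beads, percent · Medium – PBS plus Tween 20 (0.05%) and BSA (0.1%)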
HTR2A ag = activates the mouse 5-HT2A serotonin receptor; actives 0.66% (n = 360,000); P35363; CHO-K1 mHTR2A beta-arrestin complementation, luminescence; percent of 30 µM serotonin response; activation, % at 7.6 µM; AID 624169;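 active = activation above a run cutoff, the mean activation of all tested compounds plus 3 SD, cut at about 14% in these data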
HGIII-sPLA2 inh = Blocks human group III sPLA2 activity. QFRET BODIPY PC-A2 liposome hydrolysis, fluorescence. inhibition, % at 12.2 µM. actives 0.56% (n = 370,000). Q9NZ20;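 active = inhibition above mean plus 3 SD of compounds lying within the high and low control bounds, cut at about 19% in these data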
Target sequence (Q9NZ20 whole entry, looked up): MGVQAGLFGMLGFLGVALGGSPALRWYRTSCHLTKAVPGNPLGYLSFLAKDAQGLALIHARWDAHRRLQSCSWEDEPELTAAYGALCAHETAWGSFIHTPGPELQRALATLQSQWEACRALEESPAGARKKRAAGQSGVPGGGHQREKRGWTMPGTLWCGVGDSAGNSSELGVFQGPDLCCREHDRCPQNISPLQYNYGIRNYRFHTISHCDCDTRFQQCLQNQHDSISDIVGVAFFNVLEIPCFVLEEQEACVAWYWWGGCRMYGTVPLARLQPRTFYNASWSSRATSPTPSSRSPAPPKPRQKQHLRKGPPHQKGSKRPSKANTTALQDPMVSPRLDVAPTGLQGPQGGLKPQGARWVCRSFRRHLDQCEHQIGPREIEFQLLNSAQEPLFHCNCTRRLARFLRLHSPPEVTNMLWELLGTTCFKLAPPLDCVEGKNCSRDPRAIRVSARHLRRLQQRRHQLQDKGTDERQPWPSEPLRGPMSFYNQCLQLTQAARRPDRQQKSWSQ
Hep lipid drop = hepatic lipid droplet formation modulation. inhibition, % at 6.5 µM. AML12 mouse hepatocytes, oleate lipid droplets, BODIPY imaging. actives 0.4% (n = 240,000);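 active = lipid droplet intensity inhibited by at least 50%, with more than 500 cells counted; inconclusive = wells with under 300 cells, treated as cytotoxic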
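Assay system: AML12 hepatocytes (mouse) / Also added: 100 µM oleic acid challenge / Times: overnight treatment with compound plus oleate / Detection: high-content imaging of BODIPY-stained droplets and DAPI nuclei / Evaluation: % inhibition of lipid droplet signal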
PfM18AAP inh = blocks P. falciparum M18 aspartyl aminopeptidase. actives 1.2% (n = 290,000). recombinant PfM18AAP, H-Glu-NHMec fluorogenic cleavage. AID 1822. inhibition, % at 7.35 µM;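 active = inhibition above the campaign mean inhibition over all tested compounds plus 3 SD, cut at about 28% in these data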
NRP1-CendR mod = modulators of CendR peptide binding to human neuropilin-1 | O14786 | FAM-RPARPAR peptide binding to NRP-1, fluorescence polarization | inhibition, % at 25 µM | actives 0.85% (n = 360,000) | AID 602438;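 active = inhibition or corrected inhibition above about 18%, plus a signal ratio from 0.5 to 1.5, limit read from the data, passing the limit was not always enough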
Arr AP2 CP1 = human beta-arrestin and AP2 interaction inhibition, cherry pick. shares compounds with Arrestin-AP2 inh. GST-AP2 beads, FITC arrestin peptide binding, flow cytometry; GST-fused beta2-adaptin appendage, R879A mutant. inhibition, % at 10 µM. actives 2% (n = 1,300). AID 504908;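 active = inhibition above a set limit, roughly 3 SD of non-fluorescent compound noise, cut at about 38% in these data; inactive = inhibition at or below that limit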;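 note: loss of bead fluorescence from 50 nM FITC arrestin peptide bound to appendage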
GST GSH counter = disrupts GST binding to glutathione beads, arrestin-AP2 artifact. AID 588338. shares compounds with Arrestin-AP2 inh. inhibition, % at 10 µM. GST-fluorescein binding to GSH beads, fluorescence, counter-screen. actives 2% (n = 1,300);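 active = inhibition above 50%, about 3 SD of the inhibition seen with non-fluorescent compounds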;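 note: fluorescein maleimide labelled GST captured on 4 micron glutathione beads; higher means more loss of bead fluorescence from quenching or blocked binding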
Numbers stand for hits; - = inactive; ? = inconclusive; . = no result given. Most compounds without a hit are left out; they make up all but 3.3% or so of the library.

SMILES	Arrestin-AP2 inh	HTR2A ag	HGIII-sPLA2 inh	Hep lipid drop	PfM18AAP inh	NRP1-CendR mod	Arr AP2 CP1	GST GSH counter
N#Cc1ccc(S(=O)(=O)N2CCCc3nc(-c4ccccc4)ccc32)cc1	.	.	-	.	.	.	.	.
Cc1cccc(C(C(C(=O)c2ccccc2)N2CCOCC2)N2CCOCC2)c1 (configuration not stated)	-	-	-	.	.	-	.	.
Oc1ccc(Cl)cc1N=Nc1ccccc1	-	-	-	-	-	-	.	.
CCc1nc2sc3c(c2c(=O)n1N)CC(C)(C)OC3	-	-	-	-	-	-	.	.
Cc1cc(NC(=O)c2cccs2)n(-c2nc3ccccc3[nH]2)n1	76.5	-	-	-	-	-	-	-
O=C(COc1ccc(Cl)cc1Cl)Nn1c(=S)[nH]c2ncccc2c1=O	-	-	-	-	-	-	.	.
CCCc1c(-c2cccc(Br)c2)ncn1CCc1ccccc1OC	.	.	-	.	.	.	.	.
O=C(C1=C(O)C(=O)N(CCCn2ccnc2)C1c1cccc(Br)c1)c1ccco1 (configuration not stated)	55	-	-	-	-	-	-	-
Cc1cccc(CCNC(=O)CC2C(=O)NCCN2Cc2ccc(F)c(F)c2)n1 (configuration not stated)	-	-	-	-	-	-	.	.
CCOc1ccccc1N(CC(=O)N1CCc2ccccc2C1)S(C)(=O)=O	-	-	-	-	-	-	.	.
CC(C)c1ccc(NC(=O)Nc2cnccn2)cc1	-	-	-	-	-	-	-	-
COc1ccc(C(=O)Nc2cc(C)nn2-c2nc3ccccc3[nH]2)c(OC)c1	-	-	-	-	-	-	-	-
CC(C)Nc1nc(NC(N)=S)nc(NC(C)(C)C)n1	-	-	-	-	-	-	.	.
CCOC(=O)c1nn(-c2ccccc2)c(=O)c(C#N)c1C	-	-	-	-	-	-	.	.
Cc1cccc(NS(=O)(=O)c2cccc(C(=O)NCC3(N4CCOCC4)CCCCC3)c2)c1	-	-	-	.	.	-	-	-
NC(=O)C[n+]1cccc(C(=O)Nc2ccccc2)c1	66.2	-	-	-	-	-	-	-
COc1ccc(NC(=O)Nc2cnccn2)cc1OC	-	-	-	-	-	-	-	-
COc1cccc(C(=O)Nc2ccc(C)cc2)c1	-	-	-	-	-	-	.	.
Cc1ccc(S(=O)(=O)c2c(C)cc(C)nc2N2CCCCC2)cc1	69.7	-	-	-	-	-	-	-
N#CC1=C2SCN(Cc3ccco3)CN2C(=O)CC1c1ccc(Cl)cc1 (configuration not stated)	-	-	-	.	-	-	.	.
COc1ccc(S(=O)(=O)N(C)C)cc1NC(=O)c1ccc(OCC2CCCO2)cc1 (configuration not stated)	.	-	-	.	.	-	.	.
CC1CCCC(C)N1C(=O)COC(=O)CSc1ccc([N+](=O)[O-])cc1 (configuration not stated)	75.4	-	-	.	.	-	-	-
OC1OC2COC(c3ccccc3)OC2C(O)C1O (configuration not stated)	.	.	-	.	.	.	.	.
O=C(NCC1(N2CCOCC2)CCCCC1)c1cccc(S(=O)(=O)Nc2ccc(F)cc2)c1	-	-	-	.	.	-	-	-
Cc1cccc(/C=C/c2onc(C)c2S(=O)(=O)N2CCC(C(=O)N3CCCCC3)CC2)c1	54.9	-	.	-	-	-	-	-
SMILES	Arrestin-AP2 inh	HTR2A ag	HGIII-sPLA2 inh	Hep lipid drop	PfM18AAP inh	NRP1-CendR mod	Arr AP2 CP1	GST GSH counter
O=C(CCN1C(=O)/C(=C/c2ccccc2)SC1=S)NNC(=O)c1cccnc1	106	-	-	-	-	-	-	-
CC1(C)CC(=O)C=C(Nc2ccccc2NC(=O)c2ccc(F)cc2F)C1	.	.	-	.	.	.	.	.
Cc1ccc(NC(=O)Nc2cnccn2)cc1	-	-	-	-	-	-	-	-
COc1ccc(CNS(=O)(=O)CC2NCc3cc(OC)ccc32)cc1 (configuration not stated)	.	.	-	.	.	.	.	.
CCCCCCC12C(=Cc3cc(C)ccc31)c1ccccc1C(CC(=O)NCc1ccccc1)N2C(=O)OC (configuration not stated)	.	.	-	.	.	.	.	.
CCOC(=O)c1c(/N=C/C2=C(O)CCCC2=O)sc(C)c1C	-	-	-	-	-	-	.	.
Cc1c(C(=O)N/N=C/c2ccc(N(C)C)cc2)[nH]c2ccc(Cl)cc12	90	-	-	?	-	-	-	-
CCc1ccc(/C(C)=N/NC(=O)CNC(=O)/C=C/c2ccco2)cc1	-	-	.	.	.	-	.	.
Cc1ccc(C(=O)CCC(=O)Nc2cccc(C(F)(F)F)c2)cc1C	-	-	-	.	-	-	.	.
CN1CCN(C(=O)c2ccc3c(Cl)c4c(nc3c2)CCCC4)CC1	63.7	-	-	-	-	-	-	-
Cc1ccc(-c2nn[nH]n2)cc1	-	-	-	-	-	-	.	.
Cn1c(=O)[nH]c(=O)c2c1nc(N1CCCCCC1)n2Cc1cccc2ccccc12	99.5	-	-	.	-	-	-	-
O=S(=O)(Nc1ccncc1)c1ccc(Cl)cc1	-	-	-	-	-	-	.	.
O=S1(=O)c2ccc(Br)cc2OC[C@H](Cc2ccccc2)N1Cc1cn(Cc2ccc(C(F)(F)F)cc2)nn1	.	.	-	.	.	.	.	.
CC(C)C[C@@H]1COc2cc(NC3CC3)ccc2S(=O)(=O)N1	.	.	-	.	.	.	.	.
COc1ccc(NC(=O)c2cccnc2)c(OC)c1	-	-	-	.	-	-	.	.
O=S(=O)(c1ccccc1)N1CCN(S(=O)(=O)c2ccc3c(c2)OCCO3)CC1	.	.	-	.	.	.	.	.
CC(C)c1ccc(OCCCN2CCC(C(O)(c3ccccc3)c3ccccc3)CC2)cc1	.	.	-	.	.	.	.	.
COC(=O)C[C@H]1C[C@H]2c3cc(NS(=O)(=O)c4ccc(OC)cc4)ccc3O[C@H]2[C@H](CO)O1	.	-	-	.	.	-	.	.
CN(Cc1ccccc1)N=Nc1ccccc1	.	-	-	.	.	-	.	.
Cc1cnc(C(=O)OCC(=O)N2c3ccccc3CC2C)cn1 (configuration not stated)	55	-	-	-	-	-	-	-
Cc1cc(C)cc(NC(=O)Nc2cnccn2)c1	-	-	-	-	-	-	-	-
O=C(c1ccco1)N1CCN(S(=O)(=O)c2ccc3c(c2)OCCO3)CC1	96	-	-	-	-	-	-	-
N#C/C(=C\c1ccc(OCc2cccc(C(=O)O)c2)cc1)C(=O)NCc1ccco1	-	-	-	-	-	-	.	.
CC(C)NC(=O)C1(C)Cc2c(-c3ccc(N(C)C)cc3)ccnc2O1 (configuration not stated)	.	-	-	.	.	-	.	.
COc1cccc(C(=O)Nc2cc3c(cc2N2CCCC2)n(C)c(=O)n3C)c1	-	-	-	-	-	-	-	-
